Results taken from ChEMBL document CHEMBL1123121, “Aminotetralone analogues of ketamine: synthesis and evaluation of hypnotic and locomotor properties in mice” (1985).

System: Mus musculus
Assay: Ability to cause […] in mice represented as no. of counts for each animal for a total of 90 min when 100 mg/kg dose was administered intraperitoneally
Assay type: functional
Details: route intraperitoneal
Outline: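 Mice given the compound intraperitoneally at 100 mg kg-1, dissolved in distilled water; controls received 0.2 mL normal saline. Each mouse was placed on an electronic activity monitor and its counts were recorded for 90 min after injection. Counts per minute were taken as total counts divided by 90. Six animals per group, mean ± SEM, groups compared by Duncan's multiple-range test. Experiments were run between 13.00 and 17.00 h at 20-24 °C.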

SMILES | Counts [min⁻¹]
CNC1(C)C(=O)CCc2ccccc21 (stereo unspecified) | 25.8
CN(C)C1(C)C(=O)CCc2ccccc21 (stereo unspecified) | 22.9
CN(C)C1(C)c2ccccc2CCC1O (stereo unspecified) | 37.5
CC1(N)C(=O)CCc2ccccc21 (stereo unspecified) | 27.2
CNC1(C)c2ccccc2CCC1O (stereo unspecified) | 20.2
CC1(N)c2ccccc2CCC1O (stereo unspecified) | 16.2
CC1(N)CCc2ccccc2C1=O (stereo unspecified) | 60.6
CC1(N2CCCCC2)c2ccccc2CCC1O (stereo unspecified) | 21.6
CN(C)C1(C)CCc2ccccc2C1=O (stereo unspecified) | 67.1
CC1(N2CCCCC2)C(=O)CCc2ccccc21 (stereo unspecified) | 4.4
CNC1(c2ccccc2Cl)CCCCC1=O (stereo unspecified) [KETAMINE] | 94.3
